Legend:
[1] = Drug level in human P493B cells suspended in human plasma assessed as tumor cell to plasma ratio by measuring 6-diazo-5-oxo-L-norleucine formation at 20 uM measured after 1 hr by LC-MS/MS analysis; type: ADME, cell-based
How it was run: (§1)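 Cells were grown in RPMI 1640 with 10% FBS, washed in DPBS and resuspended in human plasma at 10 million cells/mL. After 5 min preincubation at 37 °C, compound was added at 20 µM final for 1 h. The mix was centrifuged at 10 000g and the washed pellet and plasma were quantified separately. DON was read by LC-MS/MS after dabsyl chloride derivatisation, intact prodrug directly. Standard curves were made in naive cells or plasma.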

[2] = Prodrug conversion in human P493B cells suspended in human plasma assessed as 6-diazo-5-oxo-L-norleucine formation at 20 uM measured after 1 hr by LC-MS/MS analysis; type: ADME, cell-based; how it was run: as §1
[3] = Drug level in human P493B cells suspended in human plasma assessed as tumor cell to plasma ratio by measuring 6-diazo-5-oxo-L-norleucine formation at 20 uM measured after 1 hr by LC-MS/MS analysis relative to 6-diazo-5-oxo-L-norleucine alone; type: ADME, cell-based; how it was run: as §1
[4] = Stability in human plasma suspended with human P493B cells at 20 uM measured after 1 hr by LC-MS/MS analysis; type: ADME, cell-free; how it was run: as §1
[5] = Stability in swine plasma assessed as parent compound remaining at 20 uM measured after 1 hr by LC-MS/MS analysis; conditions: Sus scrofa, pig
[6] = Stability in human plasma assessed as parent compound remaining at 20 uM measured after 1 hr by LC-MS/MS analysis
[7] = Stability in mouse plasma assessed as parent compound remaining at 20 uM measured after 1 hr by LC-MS/MS analysis
[8] = Stability in swine jejunum assessed as parent compound remaining at 20 uM measured after 1 hr by LC-MS/MS analysis; type: ADME, tissue-based, Sus scrofa; conditions: pig
How it was run: (§2)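 Washed swine jejunum was diluted 10-fold in 0.1 M potassium phosphate buffer and probe-sonicated. Prodrug was spiked at 20 µM final and incubated 1 h at 37 °C with orbital shaking. Triplicate quench in acetonitrile with losartan internal standard. Percent parent remaining by LC-MS/MS peak-area ratio.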

[9] = Stability in swine liver homogenates assessed as parent compound remaining at 20 uM measured after 1 hr by LC-MS/MS analysis; conditions: Sus scrofa, pig, tissue homogenate
[10] = Drug level in human P493B cells suspended in human plasma assessed as tumor cell to plasma ratio at 20 uM measured after 1 hr by LC-MS/MS analysis; type: ADME, cell-based
How it was run: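 P493B cells grown in RPMI 1640 with 10% FBS, then suspended in human plasma at 10 million cells/mL. Suspension preincubated 5 min at 37 °C, dosed to a final 20 μM, held 1 h at 37 °C, then spun to separate cells from plasma. DON and intact prodrug in pellet and plasma measured by LC-MS/MS; for DON, after dabsyl chloride derivatization. Ratio = cell DON/plasma DON.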

[11] = (§3) Antiproliferative activity against human P493B cells measured after 72 hrs by CellTiter 96 aqueous one solution cell proliferation assay; type: functional, cell-based
How it was run: (§4)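 P493B lymphoma cells seeded at 20 000 cells/well in growth medium. DMSO stocks added as a 1:10 serial dilution, final 0.2% DMSO. Cells grown 72 h with compound, then given CellTiter 96 AQueous reagent for 2 h and read by absorbance at 490 nm. EC50 obtained by nonlinear regression of log-transformed data.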

Homo sapiens = species: Homo sapiens; assay: as §3; type: functional, cell-based; how it was run: as §4
[12] = Stability in swine jejunum at 20 uM measured after 1 hr by LC-MS/MS analysis; type: ADME, tissue-based, Sus scrofa; conditions: pig; how it was run: as §2
[13] = Prodrug conversion in human P493B cells suspended in human plasma assessed as 6-diazo-5-oxo-L-norleucine formation measured after 1 hr by HRMS analysis; type: ADME, cell-based
How it was run: (§5)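 Metabolite identification: compound was incubated 1 h with 10 million P493B cells suspended in 1 mL human plasma. Cell pellets were collected and metabolites identified by HRMS.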

[14] = Prodrug conversion in human P493B cells suspended in human plasma assessed as (S)-isopropyl 2-amino-6-diazo-5-oxohexanoate formation measured after 1 hr by HRMS analysis; type: ADME, cell-based; how it was run: as §5

| Stability [5] | Stability [6] | Stability [7] | Stability [8] | Stability [9] | Stability [12] | Compound | further results |
| --- | --- | --- | --- | --- | --- | --- | --- |
| 62% | 95% | 0% |  | 0% | Unstable | CC(=O)NCCCC[C@H](NC(=O)[C@@H]1Cc2ccccc2CN1)C(=O)N[C@@H](CCC(=O)C=[N+]=[N-])C(=O)OC(C)C |  |
| 78% | 93% | 2% |  | 19% | Unstable | CC(=O)NCCCC[C@H](NC(=O)OCC1c2ccccc2-c2ccccc21)C(=O)N[C@@H](CCC(=O)C=[N+]=[N-])C(=O)OC(C)C |  |
| 88% | 84% | 30% |  |  | Unstable | CCCCCCCCCCCCCCCC(=O)N[C@@H](CCCCNC(C)=O)C(=O)N[C@@H](CCC(=O)C=[N+]=[N-])C(=O)OC(C)C |  |
| 91% | 95% | 0% | > 50% |  |  | CCCCCCCC(=O)N[C@@H](CCCCNC(C)=O)C(=O)N[C@@H](CCC(=O)C=[N+]=[N-])C(=O)OC(C)C |  |
| 75% | 102% | 0% | > 50% | 67% |  | CC(=O)NCCCC[C@H](NC(=O)[C@H](Cc1c[nH]c2ccccc12)NC(C)=O)C(=O)N[C@@H](CCC(=O)C=[N+]=[N-])C(=O)OC(C)C | Ratio [1]: 11; Drug metabolism [2]: Metabolite_Detected; fold change (FC) [3]: 30; Stability [4]: Stable |

The next lines start with the compound.

| Compound | Stability [5] | Stability [6] | Stability [7] | Stability [8] | Stability [9] | Stability [12] | further results |
| --- | --- | --- | --- | --- | --- | --- | --- |
| CC(=O)NCCCC[C@H](NC(=O)[C@@H]1Cc2ccccc2CN1C(C)=O)C(=O)N[C@@H](CCC(=O)C=[N+]=[N-])C(=O)OC(C)C | 98% | 110% | 0% | > 50% | 72% |  | Ratio [1]: 46; Drug metabolism [2]: 0.12 µM; fold change (FC) [3]: 115; Stability [4]: Stable |
| [N-]=[N+]=CC(=O)CC[C@H](N)C(=O)O [6-DIAZO-5-OXO-L-NORLEUCINE] |  |  |  |  |  |  | Ratio [10]: 0.4; EC50 [11]: 10 µM; Activity (Homo sapiens): Dose-dependent effect |
| CC(=O)NCCCC[C@H](NC(=O)[C@@H](N)Cc1c[nH]c2ccccc12)C(=O)N[C@@H](CCC(=O)C=[N+]=[N-])C(=O)OC(C)C | 19% | 7% | 0% |  | 0% | Unstable |  |
| CC(=O)NCCCC[C@H](NC(=O)OC12CC3CC(CC(C3)C1)C2)C(=O)N[C@@H](CCC(=O)C=[N+]=[N-])C(=O)OC(C)C | 77% | 100% | 4% | > 50% |  |  |  |
| CC(C)OC(=O)[C@@H](N)CCC(=O)C=[N+]=[N-] |  |  |  |  |  |  | Drug metabolism [13]: Metabolite_Detected |
| CC(C)OC(=O)[C@H](CCC(=O)C=[N+]=[N-])NC(=O)[C@H](CCCCN)NC(=O)C12CC3CC(CC(C3)C1)C2 |  |  |  |  |  |  | Drug metabolism [14]: Metabolite_Detected |
| CC(=O)NCCCC[C@H](NC(=O)OC(C)(C)C)C(=O)N[C@@H](CCC(=O)C=[N+]=[N-])C(=O)OC(C)C | 85% | 95% | 1% |  |  |  | Ratio [1]: 13; Drug metabolism [2]: Metabolite_Detected; fold change (FC) [3]: 32; Stability [4]: Stable |
| CC(=O)NCCCC[C@H](NC(=O)Cc1c[nH]c2ccccc12)C(=O)N[C@@H](CCC(=O)C=[N+]=[N-])C(=O)OC(C)C | 98% | 94% | 0% | > 50% | 40% |  |  |
| CC(=O)NCCCC[C@H](NC(=O)[C@H](Cc1c[nH]c2ccccc12)NC(=O)C(C)(C)C)C(=O)N[C@@H](CCC(=O)C=[N+]=[N-])C(=O)OC(C)C | 95% | 88% | 0% |  |  | Unstable |  |

— ChEMBL document CHEMBL4340525, “Tumor-Targeted Delivery of 6-Diazo-5-oxo-l-norleucine (DON) Using Substituted Acetylated Lysine Prodrugs” (J Med Chem, 2019)
